According to ChEMBL document CHEMBL2163205 (J Med Chem, 2012):
Converted amounts (≈) assume the structure as drawn. The source made the active and inactive calls. No cut-off for these calls is given here.

Assays:
[1] = Intrinsic clearance in rat liver microsomes assessed as metabolic turnover
[2] = Lipophilicity, log D of the compound at pH 7.4; settings: buffer
Cathepsin S = Cathepsin S (Homo sapiens, UniProt P25774); test: Inhibition of human recombinant CatS assessed as suppression of enzyme-mediated Z-Val-Val-Arg-AMC cleavage by QFRET assay
Sequence of Cathepsin S (P25774 whole entry): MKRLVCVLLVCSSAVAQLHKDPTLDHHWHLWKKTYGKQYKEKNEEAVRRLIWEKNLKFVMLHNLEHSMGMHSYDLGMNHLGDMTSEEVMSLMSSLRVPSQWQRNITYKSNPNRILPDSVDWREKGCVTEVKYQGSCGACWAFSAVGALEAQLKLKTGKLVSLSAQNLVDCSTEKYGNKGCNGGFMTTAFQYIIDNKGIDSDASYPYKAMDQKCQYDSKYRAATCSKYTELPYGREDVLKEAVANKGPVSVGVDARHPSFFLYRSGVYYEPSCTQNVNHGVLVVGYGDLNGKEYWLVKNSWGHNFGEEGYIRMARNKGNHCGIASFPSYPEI
Procedure, shortened: (§1)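 Recombinant human Cat S at 0.5 nM final was preincubated with compound for 30 min at room temperature. Z-Val-Val-Arg-AMC (100 μM final) was added in potassium phosphate buffer, pH 6.4, incubated 1 h, then stopped with acetic acid. AMC fluorescence read at ex 360/em 425 nm; IC50 by nonlinear regression.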

Procathepsin L = Procathepsin L (Homo sapiens, UniProt P07711); test: Inhibition of human recombinant CatL assessed as suppression of enzyme-mediated Z-Phe-Arg-AMC cleavage by QFRET assay
Sequence of Procathepsin L (P07711 whole entry): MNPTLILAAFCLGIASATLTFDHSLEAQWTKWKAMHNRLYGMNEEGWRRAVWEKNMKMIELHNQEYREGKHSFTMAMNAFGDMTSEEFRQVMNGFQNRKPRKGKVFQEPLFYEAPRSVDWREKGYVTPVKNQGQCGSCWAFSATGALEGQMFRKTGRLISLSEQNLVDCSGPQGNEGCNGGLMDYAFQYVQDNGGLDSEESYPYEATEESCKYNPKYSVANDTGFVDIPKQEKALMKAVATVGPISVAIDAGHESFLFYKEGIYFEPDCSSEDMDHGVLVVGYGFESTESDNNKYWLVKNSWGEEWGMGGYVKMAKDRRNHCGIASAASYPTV
Procedure, shortened: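 Recombinant human Cat L at 0.1 nM final was preincubated with compound for 30 min, then Z-Phe-Arg-AMC (10 μM final) was added. QFRET cleavage was run 1 h at room temperature and stopped with acetic acid. Fluorescence read at ex 360/em 425 nm; IC50 by variable-slope nonlinear regression.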

[3] = Intrinsic clearance in human liver microsomes assessed as metabolic turnover
Cathepsin B = Cathepsin B (Homo sapiens, UniProt P07858); test: Inhibition of human recombinant CatB assessed as suppression of enzyme-mediated Z-Arg-Arg-AMC cleavage by QFRET assay
Procedure, shortened: as §1, with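 “B” for “S”, “Z-Arg-Arg-AMC” for “Z-Val-Val-Arg-AMC”, “Fluorescence” for “AMC fluorescence”, “nm with background correction;” for “nm;”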

Homo sapiens = organism: Homo sapiens; test: Selectivity ratio of IC50 for human recombinant CatS to IC50 for human recombinant CatK
Procedure, shortened: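 Quenched-FRET cleavage assays with in-house recombinant human enzymes at 0.5 nM final. Cat K used 50 μM Z-Phe-Arg-AMC at pH 5.5 (acetate/EDTA). Cat S used 100 μM Z-Val-Val-Arg-AMC at pH 6.4 (potassium phosphate). Compounds were preincubated 30 min at RT, then reacted 1 h, stopped with acetic acid and read at ex 360/em 425 nm. Twelve concentrations; IC50s from variable-slope nonlinear regression; ratio Cat S/Cat K.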

[4] = Aqueous solubility of the compound at pH 7.4; settings: buffer
Cathepsin K [5] = target: T1, Cathepsin K (Homo sapiens, UniProt P43235); test: Inhibition of human recombinant CatK assessed as suppression of enzyme-mediated Z-Phe-Arg-AMC cleavage incubated for 1 hrs by QFRET assay
T1 sequence (P43235 whole entry): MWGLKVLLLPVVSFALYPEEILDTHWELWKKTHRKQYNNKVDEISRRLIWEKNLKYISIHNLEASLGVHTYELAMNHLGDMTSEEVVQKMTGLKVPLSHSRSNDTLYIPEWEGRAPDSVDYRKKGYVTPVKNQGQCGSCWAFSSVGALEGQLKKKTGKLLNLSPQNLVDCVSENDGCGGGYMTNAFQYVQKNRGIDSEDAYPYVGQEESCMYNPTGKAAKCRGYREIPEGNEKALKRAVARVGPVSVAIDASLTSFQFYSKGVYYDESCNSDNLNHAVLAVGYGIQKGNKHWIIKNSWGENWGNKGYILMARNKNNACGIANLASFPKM

[6] = Intrinsic clearance in rat hepatocytes assessed as metabolic turnover measured per 10^6 cells; format: ADME, cell-based, Hepatocyte
Procedure, shortened: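 Intrinsic clearance from in vitro hepatocyte incubation, expressed in μL/min/10⁶ cells. Each value is the mean of at least n = 2 experiments.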

[7] = Fraction unbound at serum; format: ADME, cell-free
Procedure, shortened: (§2)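 Serum or plasma protein binding reported as percentage free. Each value is the mean of at least n = 2 experiments.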

[8] = Oral bioavailability in Alderley Park Han Wistar rat at 2.0 mg/kg administered as single dose; format: ADME, organism-based; settings: in vivo
Procedure, shortened: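 Fed male Alderley Park Han Wistar rats dosed po at 2.0 mg/kg as a suspension in 5% DMSO/95% HPMC/TWEEN; iv reference dose 2.0 mg/kg in 40% DMA/water. Single doses, at least two experiments of two animals each.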

in vivo [9] = settings: Alderley Park Han Wistar, rat, plasma, iv, 2 mg/kg
in vivo [10] = settings: Beagle, dog, plasma, iv, 1 mg/kg
[11] = Half life in Alderley Park Han Wistar rat at 2.0 mg/kg, iv administered as single dose; settings: in vivo
[12] = Intrinsic clearance in dog hepatocytes assessed as metabolic turnover measured per 10^6 cells
[13] = Volume of distribution at steady state in Beagle dog at 1.0 mg/kg, po and 1.0 mg/kg, iv administered as single dose; format: ADME, organism-based, Canis lupus familiaris; settings: in vivo, read-out: Vdss
Procedure, shortened: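 Beagle dogs, fasted. Given single iv dose of 1.0 mg/kg as a solution in 10% DMSO/90% Sorensons and single po dose of 1.0 mg/kg as a suspension in 5% DMSO/95% HPMC/TWEEN. At least two experiments, each with two animals.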

[14] = Intrinsic clearance in human hepatocytes assessed as metabolic turnover measured per 10^6 cells
[15] = Half life in Beagle dog at 1.0 mg/kg, iv administered as single dose; settings: in vivo
[16] = Oral bioavailability in Beagle dog at 1.0 mg/kg administered as single dose; settings: in vivo
[17] = Fraction unbound in dog serum; format: ADME, cell-free, Canis lupus familiaris; procedure, shortened: as §2
[18] = Volume of distribution at steady state in Alderley Park Han Wistar rat at 2.0 mg/kg, po and 2.0 mg/kg, iv administered as single dose; format: ADME, organism-based; settings: in vivo, read-out: Vdss
Procedure, shortened: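 Male Alderley Park Han Wistar rats, fed. Given single iv dose of 2.0 mg/kg as a solution in 40% DMA/water and single po dose of 2.0 mg/kg as a suspension in 5% DMSO/95% HPMC/TWEEN. At least two experiments, each with two animals.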

[19] = Fraction unbound in human serum; format: ADME, cell-free; procedure, shortened: as §2
[20] = Fraction unbound in rat serum; format: ADME, cell-free; procedure, shortened: as §2
Canis familiaris = test: In-vivo inhibition of CatK in orally dosed Alderley Park Beagle dog assessed as reduction in CTX-1 level at 0.1 to 2 mg/kg, po qd by ELISA; format: functional, organism-based; settings: Canis lupus familiaris
Procedure, shortened: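 Male Alderley Park Beagles (12−14 months, 14−17 kg) gavaged at 0.1, 0.3 or 2.0 mg/kg in 5% DMSO + 95% HPMC/Tween, 5 mL/kg, with dosing started at the same time of day. Jugular blood was clotted ≥1 h at room temperature and serum spun down. Serum CTX-1 was measured by CrossLaps ELISA; points are mean n = 2.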

Cathepsin K [21] = target: T2, Cathepsin K (Canis lupus familiaris, UniProt Q3ZKN1); test: Inhibition of dog recombinant CatK assessed as suppression of enzyme-mediated Z-Phe-Arg-AMC cleavage by QFRET assay
T2 sequence (Q3ZKN1 whole entry): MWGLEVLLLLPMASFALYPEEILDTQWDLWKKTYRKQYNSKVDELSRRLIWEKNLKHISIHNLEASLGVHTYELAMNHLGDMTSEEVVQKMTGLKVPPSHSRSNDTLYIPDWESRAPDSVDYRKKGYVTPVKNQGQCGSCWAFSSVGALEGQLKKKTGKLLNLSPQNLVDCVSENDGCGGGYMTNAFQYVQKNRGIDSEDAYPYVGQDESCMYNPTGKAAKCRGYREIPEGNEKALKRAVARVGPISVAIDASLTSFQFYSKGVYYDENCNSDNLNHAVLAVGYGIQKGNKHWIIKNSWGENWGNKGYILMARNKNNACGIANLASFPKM
Procedure, shortened: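 Recombinant dog Cat K at 0.5 nM final was preincubated with compound for 30 min at room temperature. Z-Phe-Arg-AMC (15 μM final) was added in sodium acetate buffer, pH 5.5, and incubated 1 h at room temperature in the dark, then stopped with 7.5% acetic acid. Fluorescence read at ex 360/em 425 nm; IC50 by nonlinear regression.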

CN(C)C(=O)[C@@H]1CCCC[C@H]1C(=O)NCC#N
microsomal CLint [1]: < 2 µL/min/mg | logD [2]: < 0.5 | IC50 (Cathepsin S): 3700 nM | IC50 (Procathepsin L; read-out: IC50): > 40000 nM | microsomal CLint [3]: 5.1 µL/min/mg | IC50 (Cathepsin B): 9820 nM | Ratio IC50 (Homo sapiens): 14 | solubility [4]: > 4600 µM | IC50 (Cathepsin K [5]): 257 nM

CN1CCN(C(=O)[C@@H]2CCCC[C@H]2C(=O)NCC#N)CC1
logD [2]: -0.1 | IC50 (Cathepsin S): 2070 nM | IC50 (Procathepsin L; read-out: IC50): > 40000 nM | microsomal CLint [3]: 7.9 µL/min/mg | IC50 (Cathepsin B): 7630 nM | hepatocyte CLint [6]: < 2 µL/min/1e6 cells | solubility [4]: 3560 µM (≈ 1040 µg/mL) | IC50 (Cathepsin K [5]): 37 nM

N#CC1(NC(=O)[C@@H]2CCCC[C@H]2C(=O)N2CCc3[nH]c4ccccc4c3C2)CC1
microsomal CLint [1]: 143 µL/min/mg | fraction unbound [7]: 0.23 | logD [2]: 2.7 | IC50 (Cathepsin S): > 4000 nM | IC50 (Procathepsin L): Not Active | microsomal CLint [3]: 26 µL/min/mg | IC50 (Cathepsin B): > 2900 nM | bioavailability [8]: 8.2% | solubility [4]: 910 µM (≈ 355 µg/mL) | IC50 (Cathepsin K [5]): 1 nM

N#CC1(NC(=O)[C@@H]2CCCC[C@H]2C(=O)N2CCc3oc4ccccc4c3C2)CC1
microsomal CLint [1]: > 350 µL/min/mg | fraction unbound [7]: 0.12 | logD [2]: 3 | bioavailability [8]: 0% | solubility [4]: 580 µM (≈ 227 µg/mL) | IC50 (Cathepsin K [5]): 25 nM

N#CC1(NC(=O)[C@@H]2CCCC[C@H]2C(=O)N2CCc3[nH]c4ccc(F)cc4c3C2)CC1
clearance (in vivo [9]): 63 mL/min/kg | clearance (in vivo [10]): 10 mL/min/kg | microsomal CLint [1]: > 250 µL/min/mg | logD [2]: 3 | IC50 (Cathepsin S): > 4000 nM | half-life [11]: 0.6 h | IC50 (Procathepsin L; read-out: IC50): > 40000 nM | microsomal CLint [3]: 41 µL/min/mg | hepatocyte CLint [12]: 6.7 µL/min/1e6 cells | Vd [13]: 1.2 L/kg | hepatocyte CLint [14]: < 2.5 µL/min/1e6 cells | IC50 (Cathepsin B): 3520 nM | bioavailability [8]: 3.8% | half-life [15]: 1.8 h | hepatocyte CLint [6]: 126 µL/min/1e6 cells | solubility [4]: 580 µM (≈ 237 µg/mL) | IC50 (Cathepsin K [5]): < 1 nM | bioavailability [16]: 82% | fraction unbound [17]: 0.13 | Vd [18]: 2.3 L/kg | fraction unbound [19]: 0.14 | fraction unbound [20]: 0.16

N#CC1(NC(=O)[C@@H]2CCCC[C@H]2C(=O)N2CCc3[nH]c4ncccc4c3C2)CC1
logD [2]: 2.1 | IC50 (Cathepsin S): > 4000 nM | IC50 (Procathepsin L): Not Active | Vd [13]: 0.9 L/kg | IC50 (Cathepsin B): > 2900 nM | bioavailability [8]: 12% | solubility [4]: 1500 µM (≈ 587 µg/mL) | IC50 (Cathepsin K [5]): 1 nM | bioavailability [16]: 59% | fraction unbound [17]: 0.38 | Vd [18]: 1.6 L/kg | fraction unbound [19]: 0.33 | fraction unbound [20]: 0.42

COc1cccc2c3c([nH]c12)CCN(C(=O)[C@@H]1CCCC[C@H]1C(=O)NC1(C#N)CC1)C3
clearance (in vivo [9]): 53 mL/min/kg | clearance (in vivo [10]): 10 mL/min/kg | microsomal CLint [1]: 67 µL/min/mg | logD [2]: 2.7 | IC50 (Cathepsin S): > 4000 nM | half-life [11]: 1 h | IC50 (Procathepsin L): Not Active | inhibition (Canis familiaris): Active | IC50 (Cathepsin K [21]): 0.8 nM | microsomal CLint [3]: 16 µL/min/mg | hepatocyte CLint [12]: 2.5 µL/min/1e6 cells | Vd [13]: 1.7 L/kg | hepatocyte CLint [14]: 5.3 µL/min/1e6 cells | IC50 (Cathepsin B): > 2900 nM | bioavailability [8]: 28% | half-life [15]: 1.5 h | IC50 (Cathepsin K [5]): < 1 nM | bioavailability [16]: 65% | fraction unbound [17]: 0.22 | Vd [18]: 2.3 L/kg | fraction unbound [19]: 0.17 | fraction unbound [20]: 0.17
